Values belong to the compound of their own block, whether it stands above or below them.
What was measured:
Mus musculus [1] = test: Antiinflammatory activity against PMA-induced ICR mouse ear oedema model assessed as reduction in ear swelling at 1 mg/ear topically administered and measured after 4 hrs; assay type: functional
In short: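 Male ICR mice, 8 weeks old. The sample was applied topically to the right ear at 1.0 mg/ear in ethanol before PMA. After 4 h the mice were killed by cervical dislocation and both ears were measured with a micrometer. Oedema was the thickness difference between the ears; inhibition was the percent reduction versus the model group.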

[2] = biological target: T1, 3',5'-cyclic-AMP phosphodiesterase 4B (Homo sapiens, UniProt Q07343); test: Inhibition of PDE4B (unknown origin) assessed as hydrolysis of [3H]-cAMP into [3H]-AMP incubated for 30 mins by scintillation of proximity assay
T1 sequence (Q07343 whole entry): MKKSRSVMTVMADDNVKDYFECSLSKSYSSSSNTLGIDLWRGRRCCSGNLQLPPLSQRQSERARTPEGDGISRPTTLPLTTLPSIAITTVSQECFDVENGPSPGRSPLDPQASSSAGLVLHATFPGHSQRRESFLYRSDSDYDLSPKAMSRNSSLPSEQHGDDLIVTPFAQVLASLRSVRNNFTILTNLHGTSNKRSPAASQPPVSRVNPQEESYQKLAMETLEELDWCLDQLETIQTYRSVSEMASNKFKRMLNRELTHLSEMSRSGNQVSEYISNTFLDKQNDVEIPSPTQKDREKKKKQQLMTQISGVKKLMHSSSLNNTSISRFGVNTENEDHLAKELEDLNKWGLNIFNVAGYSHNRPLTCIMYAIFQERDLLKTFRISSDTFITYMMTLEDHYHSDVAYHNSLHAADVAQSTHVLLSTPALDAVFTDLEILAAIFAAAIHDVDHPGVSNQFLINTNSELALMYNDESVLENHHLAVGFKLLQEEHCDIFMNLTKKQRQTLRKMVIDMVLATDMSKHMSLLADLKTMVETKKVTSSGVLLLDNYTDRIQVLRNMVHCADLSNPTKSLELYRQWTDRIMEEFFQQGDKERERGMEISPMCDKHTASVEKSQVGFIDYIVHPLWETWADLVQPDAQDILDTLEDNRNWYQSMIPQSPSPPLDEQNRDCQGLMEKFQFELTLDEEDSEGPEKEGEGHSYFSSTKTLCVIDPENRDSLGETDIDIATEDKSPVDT

[3] = Phototoxicity in albino guinea pig assessed as erythema and edema topical treatment irradiated with 4.2 mw/cm2 UVA for 40 mins and measured after 24 hrs day of light irradiation by H and E staining based microscopic analysis; design: species or system Cavia porcellus; details: topical_or_ocular
In short: (§1)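 Albino guinea pigs (250–300 g) were randomized into 5 groups. Four 2 cm × 2 cm depilated areas beside the spine were prepared 24 h before dosing, and 0.2 mL of test substance was applied. Animals were restrained and exposed to UVA for 40 min. Erythema, eschar and oedema were scored visually at 1, 24, 48 and 72 h. Skin taken at 72 h was formalin-fixed, H&E-stained and read by a pathologist.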

[4] = Phototoxicity in albino guinea pig assessed as erythema and edema topical treatment irradiated with 4.2 mw/cm2 UVA for 40 mins and measured after 72 hrs day of light irradiation by H and E staining based microscopic analysis; design: species or system Cavia porcellus; details: topical_or_ocular; in short: as §1
[5] = Phototoxicity in albino guinea pig assessed as infiltration of inflammatory cells at 10 mg/kg topical treatment irradiated with 4.2 mw/cm2 UVA for 40 mins and measured after 24 hrs day of light irradiation by H and E staining based microscopic analysis; assay type: organism-based, Cavia porcellus; details: in vivo, topical_or_ocular, in the assay text read “72 hrs” for “24 hrs”; in short: as §1
[6] = Phototoxicity in albino guinea pig assessed as necrosis at 10 mg/kg topical treatment irradiated with 4.2 mw/cm2 UVA for 40 mins and measured after 24 hrs day of light irradiation by H and E staining based microscopic analysis; assay type: organism-based, Cavia porcellus; details: in vivo, topical_or_ocular, in the assay text read “72 hrs” for “24 hrs”; in short: as §1
[7] = biological target: T1, 3',5'-cyclic-AMP phosphodiesterase 4B; test: Inhibition of PDE4B (unknown origin) assessed as hydrolysis of [3H]-cGMP into [3H]-GMP incubated for 30 mins by scintillation of proximity assay; details: in the assay text read “[3H]-cAMP into [3H]-AMP” for “[3H]-cGMP into [3H]-GMP”
In short: (§2)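 Scintillation proximity assay of [3H]-cAMP or [3H]-cGMP hydrolysis to [3H]-AMP or [3H]-GMP. Enzyme was diluted to 1–2 nM in 50 mM Tris pH 7.5, 8.3 mM MgCl2 and 1.7 mM EGTA. Reaction was started by adding enzyme, test solution and radiolabelled substrate, then incubated at 30 °C for 30 min and stopped with SPA beads. Run in duplicate.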

Homo sapiens [8] = organism: Homo sapiens; test: Selectivity index, ratio of IC50 for PDE1A (unknown origin) to IC50 for PDE4B (unknown origin)
Homo sapiens [9] = organism: Homo sapiens; test: Selectivity index, ratio of IC50 for PDE1B (unknown origin) to IC50 for PDE4B (unknown origin)
Homo sapiens [10] = organism: Homo sapiens; test: Selectivity index, ratio of IC50 for PDE1C (unknown origin) to IC50 for PDE4B (unknown origin)
Homo sapiens [11] = organism: Homo sapiens; test: Selectivity index, ratio of IC50 for PDE2A (unknown origin) to IC50 for PDE4B (unknown origin)
Homo sapiens [12] = organism: Homo sapiens; test: Selectivity index, ratio of IC50 for PDE3A (unknown origin) to IC50 for PDE4B (unknown origin)
Homo sapiens [13] = organism: Homo sapiens; test: Selectivity index, ratio of IC50 for PDE3B (unknown origin) to IC50 for PDE4B (unknown origin)
Homo sapiens [14] = organism: Homo sapiens; test: Selectivity index, ratio of IC50 for PDE5A (unknown origin) to IC50 for PDE4B (unknown origin)
Homo sapiens [15] = organism: Homo sapiens; test: Selectivity index, ratio of IC50 for PDE7A (unknown origin) to IC50 for PDE4B (unknown origin)
Homo sapiens [16] = organism: Homo sapiens; test: Selectivity index, ratio of IC50 for PDE10A (unknown origin) to IC50 for PDE4B (unknown origin)
Mus musculus [17] = test: Antiinflammatory activity against calcipotriol-induced atopic dermatitis mouse model assessed as swelling inhibition by measuring thickness of left ear at 30 mg/kg for 14 days (RVB = 0.26 +/- 0.01 mm); assay type: functional; details: time 14 day
In short: (§3)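 Ointment was applied to the dorsal side of the left ear twice daily (30 mg/kg) for 14 days; the normal group received ethanol. On day 17 the mice were anaesthetized with 10% chloral hydrate and ear thickness was measured with a micrometer. Percent inhibition of the inflammatory reaction was calculated against untreated animals.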

Mus musculus [18] = test: Antiinflammatory activity against calcipotriol-induced atopic dermatitis mouse model assessed as swelling inhibition by measuring thickness of right ear at 30 mg/kg for 14 days (RVB = 0.55 +/- 0.06 mm); assay type: functional; details: time 14 day; in short: as §3
Mus musculus [19] = test: Antiinflammatory activity against calcipotriol-induced atopic dermatitis mouse model assessed as swelling inhibition at 30 mg/kg for 14 days; assay type: functional; design: scale not given: the % may be the effect or the level left; details: time 14 day; in short: as §3
[20] = biological target: Dual specificity calcium/calmodulin-dependent 3',5'-cyclic nucleotide phosphodiesterase 1A (Homo sapiens, UniProt P54750); test: Inhibition of PDE1A (unknown origin); in short: as §2
Dual specificity calcium/calmodulin-dependent 3',5'-cyclic nucleotide phosphodiesterase 1A, sequence (P54750 whole entry): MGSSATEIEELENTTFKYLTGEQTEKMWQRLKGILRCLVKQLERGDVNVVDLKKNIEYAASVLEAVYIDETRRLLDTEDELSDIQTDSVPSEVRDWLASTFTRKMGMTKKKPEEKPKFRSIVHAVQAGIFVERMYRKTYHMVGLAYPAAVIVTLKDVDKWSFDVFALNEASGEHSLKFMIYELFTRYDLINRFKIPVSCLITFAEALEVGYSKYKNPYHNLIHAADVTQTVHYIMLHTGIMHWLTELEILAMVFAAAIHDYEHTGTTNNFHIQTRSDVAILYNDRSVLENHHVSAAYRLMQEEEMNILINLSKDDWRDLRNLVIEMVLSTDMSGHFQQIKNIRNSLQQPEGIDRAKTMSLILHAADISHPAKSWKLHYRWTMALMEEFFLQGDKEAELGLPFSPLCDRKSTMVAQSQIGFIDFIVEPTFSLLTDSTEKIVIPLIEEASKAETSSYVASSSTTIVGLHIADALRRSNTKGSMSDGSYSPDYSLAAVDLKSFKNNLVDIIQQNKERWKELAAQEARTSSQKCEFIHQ

[21] = biological target: Dual specificity calcium/calmodulin-dependent 3',5'-cyclic nucleotide phosphodiesterase 1B (Homo sapiens, UniProt Q01064); test: Inhibition of PDE1B (unknown origin); in short: as §2
[22] = biological target: Dual specificity calcium/calmodulin-dependent 3',5'-cyclic nucleotide phosphodiesterase 1C (Homo sapiens, UniProt Q14123); test: Inhibition of PDE1C (unknown origin)
Dual specificity calcium/calmodulin-dependent 3',5'-cyclic nucleotide phosphodiesterase 1C, sequence (Q14123 whole entry): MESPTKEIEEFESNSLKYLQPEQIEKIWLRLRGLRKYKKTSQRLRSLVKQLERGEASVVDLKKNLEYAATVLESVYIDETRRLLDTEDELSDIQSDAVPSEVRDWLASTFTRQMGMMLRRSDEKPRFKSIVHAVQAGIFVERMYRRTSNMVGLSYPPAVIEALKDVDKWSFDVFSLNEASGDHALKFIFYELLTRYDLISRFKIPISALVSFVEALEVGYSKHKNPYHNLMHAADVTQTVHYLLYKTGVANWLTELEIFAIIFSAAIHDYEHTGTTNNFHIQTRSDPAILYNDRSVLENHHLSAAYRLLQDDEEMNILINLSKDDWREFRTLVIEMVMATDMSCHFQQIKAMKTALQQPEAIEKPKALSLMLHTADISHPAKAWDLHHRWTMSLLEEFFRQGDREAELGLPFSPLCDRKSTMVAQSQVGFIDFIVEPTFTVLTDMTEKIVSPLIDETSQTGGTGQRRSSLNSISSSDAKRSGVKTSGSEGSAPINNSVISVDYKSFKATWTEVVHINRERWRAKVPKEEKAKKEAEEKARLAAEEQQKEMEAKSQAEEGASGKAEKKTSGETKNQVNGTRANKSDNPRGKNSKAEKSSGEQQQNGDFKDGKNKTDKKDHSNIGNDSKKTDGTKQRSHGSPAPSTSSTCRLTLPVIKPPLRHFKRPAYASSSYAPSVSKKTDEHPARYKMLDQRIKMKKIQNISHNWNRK
In short: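 For PDE1A, PDE1B and PDE1C, the reaction buffer was also supplemented with 0.2 mM CaCl2 and […]. Otherwise the same SPA run as the other PDEs: [3H]-nucleotide hydrolysis at 30 °C for 30 min, in duplicate.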

[23] = biological target: cGMP-dependent 3',5'-cyclic phosphodiesterase (Homo sapiens, UniProt O00408); test: Inhibition of PDE2A (unknown origin); in short: as §2
[24] = biological target: cGMP-inhibited 3',5'-cyclic phosphodiesterase 3A (Homo sapiens, UniProt Q14432); test: Inhibition of PDE3A (unknown origin); in short: as §2
[25] = biological target: cGMP-inhibited 3',5'-cyclic phosphodiesterase 3B (Homo sapiens, UniProt Q13370); test: Inhibition of PDE3B (unknown origin); in short: as §2
cGMP-inhibited 3',5'-cyclic phosphodiesterase 3B, sequence (Q13370 whole entry): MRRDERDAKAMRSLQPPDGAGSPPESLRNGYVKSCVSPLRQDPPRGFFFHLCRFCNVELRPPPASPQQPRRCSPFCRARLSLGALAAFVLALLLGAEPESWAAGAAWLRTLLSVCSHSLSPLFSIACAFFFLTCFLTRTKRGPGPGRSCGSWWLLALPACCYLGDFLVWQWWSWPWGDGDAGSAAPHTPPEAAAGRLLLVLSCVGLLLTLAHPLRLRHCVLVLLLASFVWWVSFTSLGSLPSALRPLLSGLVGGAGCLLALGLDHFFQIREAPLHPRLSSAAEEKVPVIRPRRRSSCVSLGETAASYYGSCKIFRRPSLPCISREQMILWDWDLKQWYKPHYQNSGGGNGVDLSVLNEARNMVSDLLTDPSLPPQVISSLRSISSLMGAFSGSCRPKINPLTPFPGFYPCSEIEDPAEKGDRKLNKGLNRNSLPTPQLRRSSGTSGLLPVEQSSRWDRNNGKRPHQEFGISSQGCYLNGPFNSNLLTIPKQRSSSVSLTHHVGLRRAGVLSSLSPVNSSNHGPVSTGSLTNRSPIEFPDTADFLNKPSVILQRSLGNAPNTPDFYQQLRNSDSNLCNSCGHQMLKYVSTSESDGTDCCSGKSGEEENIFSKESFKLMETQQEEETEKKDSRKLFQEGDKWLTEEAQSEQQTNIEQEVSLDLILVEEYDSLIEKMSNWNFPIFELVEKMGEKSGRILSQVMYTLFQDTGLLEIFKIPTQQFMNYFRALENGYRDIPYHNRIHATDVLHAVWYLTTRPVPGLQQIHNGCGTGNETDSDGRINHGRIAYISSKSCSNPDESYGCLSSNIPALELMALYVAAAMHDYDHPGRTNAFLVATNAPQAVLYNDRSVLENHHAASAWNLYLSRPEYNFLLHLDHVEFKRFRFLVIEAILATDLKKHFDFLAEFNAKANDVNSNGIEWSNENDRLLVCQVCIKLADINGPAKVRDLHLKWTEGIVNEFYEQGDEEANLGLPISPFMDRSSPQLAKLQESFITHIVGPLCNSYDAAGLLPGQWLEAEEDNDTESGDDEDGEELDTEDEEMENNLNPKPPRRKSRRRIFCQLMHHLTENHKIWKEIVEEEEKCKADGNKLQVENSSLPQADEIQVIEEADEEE

[26] = biological target: T1, 3',5'-cyclic-AMP phosphodiesterase 4B; test: Inhibition of PDE4B (unknown origin); in short: as §2
[27] = biological target: cGMP-specific 3',5'-cyclic phosphodiesterase (Homo sapiens, UniProt O76074); test: Inhibition of PDE5A (unknown origin); in short: as §2
[28] = biological target: High affinity 3',5'-cyclic-AMP phosphodiesterase 7A (Homo sapiens, UniProt Q13946); test: Inhibition of PDE7A (unknown origin); in short: as §2
High affinity 3',5'-cyclic-AMP phosphodiesterase 7A, sequence (Q13946 whole entry): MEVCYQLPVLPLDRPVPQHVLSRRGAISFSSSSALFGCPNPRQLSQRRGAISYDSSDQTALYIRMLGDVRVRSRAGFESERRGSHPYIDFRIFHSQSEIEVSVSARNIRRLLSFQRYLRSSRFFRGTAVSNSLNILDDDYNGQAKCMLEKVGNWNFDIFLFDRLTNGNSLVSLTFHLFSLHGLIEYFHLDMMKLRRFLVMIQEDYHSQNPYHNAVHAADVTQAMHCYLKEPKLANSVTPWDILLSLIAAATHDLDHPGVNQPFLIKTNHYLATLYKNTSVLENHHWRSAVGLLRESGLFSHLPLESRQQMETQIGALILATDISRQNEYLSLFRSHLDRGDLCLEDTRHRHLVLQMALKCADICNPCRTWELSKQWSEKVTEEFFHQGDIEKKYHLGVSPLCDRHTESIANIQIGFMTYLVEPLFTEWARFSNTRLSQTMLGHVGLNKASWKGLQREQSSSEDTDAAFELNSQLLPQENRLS

[29] = biological target: cAMP and cAMP-inhibited cGMP 3',5'-cyclic phosphodiesterase 10A (Homo sapiens, UniProt Q9Y233); test: Inhibition of PDE10A (unknown origin); in short: as §2
cAMP and cAMP-inhibited cGMP 3',5'-cyclic phosphodiesterase 10A, sequence (Q9Y233 whole entry): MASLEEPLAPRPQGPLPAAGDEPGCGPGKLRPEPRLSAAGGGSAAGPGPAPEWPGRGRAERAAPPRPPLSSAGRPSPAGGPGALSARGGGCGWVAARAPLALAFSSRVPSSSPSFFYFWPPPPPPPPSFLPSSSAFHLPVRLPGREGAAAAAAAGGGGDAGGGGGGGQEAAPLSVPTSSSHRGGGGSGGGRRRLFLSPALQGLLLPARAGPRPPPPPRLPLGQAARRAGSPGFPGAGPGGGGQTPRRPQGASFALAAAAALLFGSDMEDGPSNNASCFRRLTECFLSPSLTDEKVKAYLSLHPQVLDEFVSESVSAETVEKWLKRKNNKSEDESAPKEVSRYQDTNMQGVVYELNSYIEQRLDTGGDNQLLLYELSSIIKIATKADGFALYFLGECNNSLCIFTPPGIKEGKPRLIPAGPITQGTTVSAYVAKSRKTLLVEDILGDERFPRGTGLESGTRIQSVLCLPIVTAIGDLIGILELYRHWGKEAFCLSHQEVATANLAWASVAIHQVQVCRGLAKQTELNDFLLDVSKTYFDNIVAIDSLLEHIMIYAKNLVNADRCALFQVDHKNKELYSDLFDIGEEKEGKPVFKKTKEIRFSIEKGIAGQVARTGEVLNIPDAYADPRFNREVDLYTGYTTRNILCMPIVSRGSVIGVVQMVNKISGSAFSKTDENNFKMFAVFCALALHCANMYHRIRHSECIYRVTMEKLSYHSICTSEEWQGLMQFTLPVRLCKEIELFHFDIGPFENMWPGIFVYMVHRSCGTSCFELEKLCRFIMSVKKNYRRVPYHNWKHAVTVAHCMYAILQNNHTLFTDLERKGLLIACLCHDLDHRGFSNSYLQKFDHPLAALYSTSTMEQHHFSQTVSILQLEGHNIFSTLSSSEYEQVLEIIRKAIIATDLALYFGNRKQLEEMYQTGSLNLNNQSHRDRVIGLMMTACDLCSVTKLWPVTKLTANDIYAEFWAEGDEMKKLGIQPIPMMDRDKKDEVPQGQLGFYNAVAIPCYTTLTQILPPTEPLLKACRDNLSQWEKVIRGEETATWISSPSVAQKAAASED

Compound: CC(=O)c1ccc2nc(Oc3ccc4c(c3)COB4O)ccc2c1
inhibition (INH) (Mus musculus [1]): 34.09%
IC50 [2]: 0.00357 µM

Compound: CCOC(=O)c1cccc2nc(Oc3ccc4c(c3)COB4O)ccc12
inhibition (INH) (Mus musculus [1]): 57.69%
IC50 [2]: 0.0173 µM

Compound: COc1c2occc2cc2ccc(=O)oc12 [METHOXSALEN]
Activity [3]: Toxic
Activity [4]: Non-Toxic
Activity [5]: Toxic
Activity [6]: Toxic

Compound: O=C(O)c1cccc2nc(Oc3ccc4c(c3)COB4O)ccc12
IC50 [7]: 0.124 µM
inhibition (INH) (Mus musculus [1]): 45.76%

Compound: CC(=O)c1cccc2nc(Oc3ccc4c(c3)COB4O)ccc12
inhibition (INH) (Mus musculus [1]): 39.56%
IC50 [2]: 0.00305 µM

The next lines start with results.

IC50 [7]: 0.0572 µM
Ratio IC50 (Homo sapiens [8]): 85
Ratio IC50 (Homo sapiens [9]): 271
Ratio IC50 (Homo sapiens [10]): 1080
Ratio IC50 (Homo sapiens [11]): 55
Ratio IC50 (Homo sapiens [12]): 970
Ratio IC50 (Homo sapiens [13]): 891
Ratio IC50 (Homo sapiens [14]): 850
Ratio IC50 (Homo sapiens [15]): 31
Ratio IC50 (Homo sapiens [16]): 1480
IC50 [20]: 5.6 µM
IC50 [21]: 17.9 µM
IC50 [22]: 71 µM
IC50 [23]: 3.63 µM
IC50 [24]: 64 µM
IC50 [25]: 58.8 µM
IC50 [26]: 0.07 µM
IC50 [27]: 56.1 µM
IC50 [28]: 2.03 µM
IC50 [29]: 97.6 µM
Compound: N#Cc1ccc(Oc2ccc3c(c2)COB3O)cc1 [CRISABOROLE]
inhibition (INH) (Mus musculus [1]): 43.55%
Activity (Mus musculus [17]): 0.29 mm
Activity (Mus musculus [18]): 0.37 mm
Activity (Mus musculus [19]): 32.5%
Activity [5]: Non-Toxic
Activity [6]: Non-Toxic

IC50 [7]: 0.0655 µM
Compound: CC1(C)CC(=O)c2ccc(Oc3ccc4c(c3)COB4O)cc2O1

IC50 [7]: 0.0219 µM
Compound: COC(=O)c1cccc2cc(Oc3ccc4c(c3)COB4O)ccc12
